# Rows were chosen to be rich in hits. Some 1.8% of all compounds tested hit in one or more screens of this group.
# HTRA1 inh: HTRA1 serine protease inhibitors, primary screen, biochemical, fluorescence polarization, HTS | inhibition, % at 5.96 µM | AID 504803, 2011 | 0.5% of 340,000 active | recombinant HTRA1, FP-rhodamine activity-based probe | Q92743; in the data active = inhibition above about 36%;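 also: 0% = enzyme with DMSO and 100% = wells lacking enzyme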
# Target sequence (Q92743 whole entry, looked up): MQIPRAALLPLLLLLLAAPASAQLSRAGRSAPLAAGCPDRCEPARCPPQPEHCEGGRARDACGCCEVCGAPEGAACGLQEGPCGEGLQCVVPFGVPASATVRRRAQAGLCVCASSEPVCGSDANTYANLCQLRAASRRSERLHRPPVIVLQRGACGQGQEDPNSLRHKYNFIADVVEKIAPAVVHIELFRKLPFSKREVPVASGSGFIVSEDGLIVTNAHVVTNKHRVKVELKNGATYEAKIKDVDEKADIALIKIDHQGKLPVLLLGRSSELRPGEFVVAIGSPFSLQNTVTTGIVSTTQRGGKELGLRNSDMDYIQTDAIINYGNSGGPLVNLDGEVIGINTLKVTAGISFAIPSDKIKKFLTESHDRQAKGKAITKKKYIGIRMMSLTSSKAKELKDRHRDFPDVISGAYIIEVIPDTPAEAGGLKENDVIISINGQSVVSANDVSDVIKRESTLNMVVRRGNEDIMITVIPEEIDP
# SIAE primary: human SIAE inhibitors, primary screen, biochemical, fluorescence polarization, FP-Rh probe, 1536-well HTS; Sialate O-acetylesterase (Homo sapiens), Q9HAT2; SIAE FP-Rh probe binding; inhibition, % at 9.66 µM; 0.69% of 370,000 active; AID 1053197, 2014;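 active = inhibition above a cutoff: mean of compounds within the control limits plus 3 SD of those, cut at about 17% in these data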;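 also: 0% = plate median of compound wells and 100% = probe without SIAE protein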
# TCR CD3 inh: inhibitors of human TCR-CD3 interaction, primary screen, biochemical, fluorescence, TAMRA-labeled TCR probe. T-cell receptor (TCR). inhibition, % at 9.4 µM. 0.37% of 360,000 active;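 also: recombinant mutant TCR 2C K166C tagged with TAMRA read by polarization; 0% = receptor in buffer alone and 100% = receptor with positive control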
# ARNT-TACC3 inh: disruptors of ARNT/TACC3 protein interaction, primary screen, biochemical, AlphaScreen, single concentration; Transforming acidic coiled-coil-containing protein 3 (Homo sapiens), Q9Y6A5; AlphaScreen His-ARNT PAS-B/GST-TACC3 binding, luminescence; TACC3 fragment carries E629A point mutation; inhibition, % at 9.99 µM; 0.66% of 390,000 active; AID 623870, 2012;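 active = mean inhibition of replicates at least 50% and at least half of replicates each reaching 50%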;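 also: 0% = complete ARNT plus TACC3 wells and 100% = ARNT alone without TACC3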
# ABHD4 inh: ABHD4 inhibitors, primary screen, biochemical, fluorescence polarization, mouse. (Lyso)-N-acylphosphatidylethanolamine lipase (Mus musculus), Q8VD66. purified mABHD4, FP-Rh probe fluorescence polarization. inhibition, % at 8.92 µM. 0.54% of 370,000 active. AID 720543, 2013;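 active = inhibition exceeding the mean over every tested compound plus 3 SD, cut at about 30% in these data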;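 also: 0% = plate median of compound wells and 100% = S159A mutant with DMSO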
#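 Test system: mABHD4 protein | Buffer or medium: HEPES pH 7.0 buffer, 150 mM NaCl, 0.01% Pluronic F-127 | Probe or stimulus: FP-Rh fluorescent activity-based probe, added after compound pre-incubation | Timing: Pre-incubation 45 min, probe exposure 60 min, at 25 °C | Technique: Fluorescence polarization, excitation 525 nm, emission 598 nm, BODIPY TMR filters | Repeats: Single well per compound (singlicate)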
# HTRA1 conf: HTRA1 protease inhibitors, retest, confirmation, biochemical, fluorescence polarization; recombinant HTRA1, FP-rhodamine activity-based probe; 66% of 1,600 active; inhibition, % at 5.96 µM; shares compounds with HTRA1 inh; AID 540248, 2011;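 active = mean inhibition over three repeats above a set limit taken from the earlier primary screen, cut at about 37% in these data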;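 also: 0% = HTRA1 with DMSO and 100% = wells lacking HTRA1; inhibitors block probe binding so polarization drops and inhibition rises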
# BSA TAMRA ctr: compounds interfering with TAMRA-BSA probe, counter-screen for TCR-CD3 interaction inhibitor project, biochemical, fluorescence, TAMRA-labeled BSA. shares compounds with TCR CD3 inh. TAMRA-labeled BSA probe fluorescence counterscreen. inhibition, % at 9.4 µM. 10% of 1,200 active. AID 652035, 2013; in the data active = inhibition above about 23%;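 also: 0% = buffer low control and 100% = reference high control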
# TCR-CD3 inh conf: TCR-CD3 interaction inhibitors, retest, confirmation, biochemical, fluorescence, TAMRA-labeled TCR probe. shares compounds with TCR CD3 inh. TAMRA-labeled TCR probe fluorescence binding assay. inhibition, % at 9.4 µM. 48% of 1,200 active. AID 652036, 2013
# mABHD4 conf: ABHD4 inhibitors, retest, confirmation, biochemical, fluorescence polarization, mouse; 55% of 1,800 active; shares compounds with ABHD4 inh; inhibition, % at 8.92 µM; purified mABHD4, FP-Rh probe fluorescence polarization; AID 720658, 2013;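 active = mean inhibition across replicates above the hit cutoff set in the primary screen, cut at about 30% in these data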;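 also: 0% = wild-type ABHD4 with DMSO and 100% = catalytically dead S159A mutant with DMSO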
# SIAE inh conf: human SIAE inhibitors, retest, confirmation, biochemical, fluorescence polarization, FP-Rh probe, triplicate | shares compounds with SIAE primary | SIAE FP-Rh activity-based probe | inhibition, % at 9.66 µM | 13% of 2,300 active | AID 1117263, 2014;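 active = mean inhibition of the replicates above the hit cutoff set in the primary screen, cut at about 17% in these data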;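 also: 0% = SIAE with DMSO and probe and 100% = probe without SIAE; inhibitors lower polarization as more probe stays unbound to SIAE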
# * marks the source's active call; other numbers are inactive results; x = not tested or not shown. Rule as the data show it, unless noted: active = inhibition above about 19%; inactive = the rest.
SMILES,HTRA1 inh,SIAE primary,TCR CD3 inh,ARNT-TACC3 inh,ABHD4 inh,HTRA1 conf,mABHD4 conf,SIAE inh conf,others
Nc1cc(N)cc(-c2nc3ccccc3[nH]2)c1,46.8*,31.2*,-7.6,-4.5,12.2,20.9,x,5.3,
C[C@@H]1CCCCO[C@H](CN(C)Cc2ccncc2)[C@H](C)CN([C@@H](C)CO)C(=O)c2cc(NS(=O)(=O)c3ccc(F)cc3)ccc2O1,x,x,x,-1.4,x,x,x,x,
O=C1C=C(O)c2c(O)cc(O)c(O)c2C1=O,77.8*,50.6*,63.5*,18.6,84.0*,55.9*,56.9*,10.0,BSA TAMRA ctr=-3.0;TCR-CD3 inh conf=64.2*
COc1ccccc1OCC(=O)Nn1c(=S)[nH]c2ncccc2c1=O,5.0,-7.4,-7.2,-0.8,1.5,x,x,x,
Cc1ccc(-c2nc(Nc3cccc(O)c3)c3ccccc3n2)cc1,-105.6,-29.9,-0.8,-12.2,-54.7,x,x,x,
COc1ccc2nc3cc(Cl)ccc3c(Nc3cc(C(C)C)c(O)cc3C)c2c1,37.8*,29.4*,-9.2,-16.7,39.6*,28.9,50.6*,14.4,
C[C@H](CO)N1C[C@H](C)[C@@H](CN(C)S(=O)(=O)c2ccc(Cl)cc2)Oc2ccc(NS(=O)(=O)c3ccc(F)cc3)cc2C1=O,x,x,x,7.0,x,x,x,x,
Cc1ccccc1C(=O)Nc1cccc(C(=O)N/N=C/c2cc(Cl)cc([N+](=O)[O-])c2O)c1,41.9*,27.9*,45.4*,51.7*,36.6*,49.9*,48.8*,1.7,BSA TAMRA ctr=-6.3;TCR-CD3 inh conf=55.7*
C[C@@H]1CN([C@@H](C)CO)C(=O)c2cccc(NC(=O)C3CCCCC3)c2O[C@H]1CN(C)Cc1ccc2c(c1)OCO2,x,x,x,-1.0,x,x,x,x,
Cc1ccsc1/C=N/NC(=O)c1cccc(S(=O)(=O)Nc2ccccc2Cl)c1,14.0,-10.7,-2.4,-14.1,-1.4,x,x,x,
Cc1ccc(-n2c(O)c(/C=N/Nc3ccc(S(=O)(=O)N4CCOCC4)cc3[N+](=O)[O-])c3ccccc3c2=O)c(C)c1,48.0*,20.9*,-7.8,2.2,25.8,156.3*,x,0.2,
COCC(=O)N(C)C[C@@H]1Oc2cc(-c3ccncc3)ccc2S(=O)(=O)N([C@H](C)CO)C[C@H]1C,x,x,x,4.7,x,x,x,x,
CC(C)NC(=O)N(C)C[C@@H]1OCCCC[C@H](C)Oc2ccc(NC(=O)CCC(F)(F)F)cc2C(=O)N([C@@H](C)CO)C[C@@H]1C,x,x,x,-24.2,x,x,x,x,
C=CCn1cc(/C=N/Nc2nc3ccccc3[nH]2)c2ccccc21,40.7*,56.1*,-0.7,19.4,24.6,42.5*,x,53.1*,
C[C@H]1CCCCO[C@H](CN(C)Cc2ccccc2)[C@@H](C)CN([C@@H](C)CO)C(=O)c2cc(NC(=O)CCCN(C)C)ccc2O1,x,x,x,-1.3,x,x,x,x,
CCCCCCn1c(=O)[nH]c2nc3cc(N)c(C)cc3nc2c1=O,64.2*,17.7*,10.9,3.0,49.3*,15.0,39.0*,8.7,
O=C(O)[C@@H]1[C@H]2C[C@H]3c4[nH]c5ccccc5c4CCN3C[C@@H]2CC[C@@H]1O,45.5*,24.4*,45.6*,13.4,39.2*,7.2,31.7*,15.0,BSA TAMRA ctr=7.9;TCR-CD3 inh conf=5.3

# Source: PubChem BioAssay
